# Data reported in ChEMBL document CHEMBL1124631, “3-(aminoalkyl)-1,2,3,4-tetrahydro-5H-[1]benzopyrano[3,4-c] pyridin-5-ones as potential anticholinergic bronchodilators” (1989).
# Tests used:
# Cavia porcellus = assay: Methacholine challenge test was performed on guinea pigs by administration of compound at 25 mg/kg perorally; format: functional; details: route oral
# How it was run: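 Hartley guinea pigs, six per treatment, dosed orally at 25 mg/kg 15 min before challenge. Exposed for 10 min to 0.1% methacholine chloride aerosol from two nebulizers in a closed chamber, air pressure 10 lb/in.². Time from aerosol onset to collapse recorded and averaged ± S.E.M. Non-collapsing animals removed at 10 min and scored 10.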
# Canis familiaris [1] = species: Canis familiaris; assay: Inhibition of dog salivation by 50% of control value.; format: functional; details: Canis lupus familiaris; read-out: ID50 (the source's name)
# How it was run: (§1)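 Dogs with femoral vein cannulated; respiratory rate, heart rate and arterial pressure monitored. Bunolol 0.5 mg/kg iv given 30 min before pilocarpine nitrate infusion (0.2 mg/kg/h) to induce bronchospasm and salivation. Saliva collected from catheterized Wharton's duct every 5 min. Cumulative iv doses 1–10,000 μg/kg given every 5 min. ID50 by linear regression of log cumulative dose vs % inhibition. Mostly one dog per compound.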
# Canis familiaris [2] = species: Canis familiaris; assay: Pulmonary selectivity measured as the ratio of salivation and bronchospasm; format: functional, Canis lupus familiaris, Bronchiole
# How it was run: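 Pilocarpine-infused dog model measuring pulmonary resistance and salivary output under cumulative iv doses (1–10,000 μg/kg). ID50 for each response by log dose–response linear regression. Selectivity = ID50 for salivation inhibition divided by ID50 for bronchospasm inhibition. Most compounds tested in one dog.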
# Canis familiaris [3] = species: Canis familiaris; assay: Compound dose for inhibiting dog cholinergic bronchoconstriction by 50% of control value.; format: functional; details: Canis lupus familiaris, Lung; read-out: ID50 (the source's name); how it was run: as §1
SMILES,Collapse time (Cavia porcellus) [min],ED50 (Canis familiaris [1]) [mg/kg],Ratio (Canis familiaris [2]),ED50 (Canis familiaris [3]) [mg/kg]
COc1cc2oc(=O)c3c(c2cc1OC)CCN(CCN1CC2CCC1CC2)C3,7.6,0.14,1,0.137
COc1ccc2c3c(c(=O)oc2c1)CN(CCN1CC2CCC1CC2)CC3,10,0.102,1.6,0.063
Cc1cc2oc(=O)c3c(c2cc1C)CCN(CC(C)N1CCCCC1)C3 (centres undefined),7.7,1.16,3.9,0.3
CCOc1cc2oc(=O)c3c(c2cc1OCC)CCN(CC(C)N1CCCCC1)C3 (centres undefined),10,0.194,1.5,0.126
COc1cc2oc(=O)c3c(c2cc1OC)CCN(CCN1CC2CCCC(C2)C1)C3,6.6,,,0.119
CCN(C)C(C)CN1CCc2c(c(=O)oc3cc(OC)c(OC)cc23)C1 (centres undefined),6,0.111,0.82,0.135
CCCN(CC)C(C)CN1CCc2c(c(=O)oc3cc(OC)ccc23)C1 (centres undefined),10,0.027,0.47,0.058
COc1ccc2c3c(c(=O)oc2c1)CN(CCN1CC2CCCC(C2)C1)CC3,7.3,0.154,0.15,1.03
COc1ccc2c3c(c(=O)oc2c1)CN(CCN1CC2CCC(CC2)C1)CC3,6,0.104,3,0.035
COc1cc2oc(=O)c3c(c2cc1OC)CCN(CC(C)N1CCOCC1)C3 (centres undefined),10,,,
CCCN(C)C(C)CN1CCc2c(c(=O)oc3cc(OC)ccc23)C1 (centres undefined),10,0.084,1.2,0.073
COc1cc2oc(=O)c3c(c2cc1OC)CCN(CCN1CCCCCC1)C3,4,,,
COc1cc2oc(=O)c3c(c2cc1OC)CCN(CCN1CCCCC1)C3,4.9,,,
Cc1cc2oc(=O)c3c(c2cc1C)CCN(CCN1CC2CCC(CC2)C1)C3,5.1,0.223,0.6,0.372
O=c1oc2ccccc2c2c1CN(CCN1CC3CCC(CC3)C1)CC2,5.2,0.068,0.08,0.849
COc1ccc2c3c(c(=O)oc2c1)CN(CCN1CCOCC1)CC3,6.1,0.714,0.63,1.14
CCOc1cc2oc(=O)c3c(c2cc1OCC)CCN(CCN1CC2CCC(CC2)C1)C3,6.3,0.21,0.79,0.267
COc1ccc2c3c(c(=O)oc2c1)CN(CCN(C)C)CC3,1.9,,,
Cc1ccc2c3c(c(=O)oc2c1)CN(CC(C)N(C)C)CC3 (centres undefined),10,,3.7,
CCNC(C)CN1CCc2c(c(=O)oc3cc(OC)c(OC)cc23)C1 (centres undefined),1.7,,,

SMILES,Collapse time (Cavia porcellus) [min],ED50 (Canis familiaris [1]) [mg/kg],Ratio (Canis familiaris [2]),ED50 (Canis familiaris [3]) [mg/kg]
CCCN(CC)C(C)CN1CCc2c(c(=O)oc3cc(OC)c(OC)cc23)C1 (centres undefined),3.7,,,
Cc1ccc2c3c(c(=O)oc2c1)CN(CC(C)N1CCCC1)CC3 (centres undefined),8.7,0.226,2.3,0.1
COc1ccc2c3c(c(=O)oc2c1)CN(CCN1CCCC1)CC3,9.1,0.735,3,0.246
CCN(C)C(C)CN1CCc2c(c(=O)oc3cc(C)ccc23)C1 (centres undefined),8.8,,2.2,
CCN(C)C(C)CN1CCc2c(c(=O)oc3cc(OC)ccc23)C1 (centres undefined),9.1,0.023,1.5,0.015
COc1cc2oc(=O)c3c(c2cc1OC)CCN(CC(C)N1CCCC1)C3 (centres undefined),10,0.023,1.4,0.017
COc1cc2oc(=O)c3c(c2cc1OC)CCN(CCN1CC2CCC(CC2)C1)C3,5,0.53,4.7,0.113
COc1cc2oc(=O)c3c(c2cc1OC)CCN(CC(C)N1CCCCCC1)C3 (centres undefined),1.7,,,
CCNC(C)CN1CCc2c(c(=O)oc3ccccc23)C1 (centres undefined),10,,5.9,
Cc1cc2oc(=O)c3c(c2cc1C)CCN(CC(C)N1CCCC1)C3 (centres undefined),8.2,0.699,2.2,0.315
CCOc1cc2oc(=O)c3c(c2cc1OCC)CCN(CC(C)N1CCCC1)C3 (centres undefined),9.4,0.163,1.6,0.099
CCN(CC)C(C)CN1CCc2c(c(=O)oc3cc(OC)c(OC)cc23)C1 (centres undefined),7.8,,3.5,
COc1ccc2c3c(c(=O)oc2c1)CN(CCN1CCCCCC1)CC3,8,0.398,1.8,0.223
CCNC(C)CN1CCc2c(c(=O)oc3cc(OC)ccc23)C1 (centres undefined),7.5,0.227,2.6,0.086
CCCN(C)C(C)CN1CCc2c(c(=O)oc3cc(C)ccc23)C1 (centres undefined),5.4,0.304,1.6,0.192
CCN(CC)C(C)CN1CCc2c(c(=O)oc3cc(C)ccc23)C1 (centres undefined),6.6,,4.6,
CCCN(CCC)CCN1CCc2c(c(=O)oc3cc(OC)ccc23)C1,7,0.855,2,0.428
COc1ccc2c3c(c(=O)oc2c1)CN(CCN1CCCCC1)CC3,9.5,0.141,0.69,0.205
COc1cc2oc(=O)c3c(c2cc1OC)CCN(CCN1C(C)(C)CCCC1(C)C)C3,2.8,,,
COc1cc2oc(=O)c3c(c2cc1OC)CCN(CC(C)N(C)C)C3 (centres undefined),5.2,,4.5,

SMILES,Collapse time (Cavia porcellus) [min],ED50 (Canis familiaris [1]) [mg/kg],Ratio (Canis familiaris [2]),ED50 (Canis familiaris [3]) [mg/kg]
COc1ccc2c3c(c(=O)oc2c1)CN(CC(C)N(C)C)CC3 (centres undefined),10,0.027,1.1,0.025
CC(C)c1ccc2c3c(c(=O)oc2c1)CN(CCN1CC2CCC(CC2)C1)CC3,6.2,0.128,0.61,0.209
Cc1ccc2c3c(c(=O)oc2c1)CN(CCN1CC2CCC(CC2)C1)CC3,5,0.452,1.9,0.235
CCCN(CC)C(C)CN1CCc2c(c(=O)oc3cc(C)ccc23)C1 (centres undefined),7.6,0.182,1.6,0.116
COc1cc2oc(=O)c3c(c2cc1OC)CCN(CC(C)N1CCCCC1)C3 (centres undefined),10,0.168,1.3,0.129
CC(CN1CCc2c(c(=O)oc3ccccc23)C1)N1CCCC1 (centres undefined),10,0.19,2.2,0.088
CCNC(C)CN1CCc2c(c(=O)oc3cc(C)ccc23)C1 (centres undefined),10,0.225,0.36,0.627
CCN(CC)C(C)CN1CCc2c(c(=O)oc3cc(OC)ccc23)C1 (centres undefined),10,0.046,1.2,0.038
CCCN(CC)C(C)CN1CCc2c(c(=O)oc3ccccc23)C1 (centres undefined),6.4,0.97,0.88,1.11
CCN(CC)C(C)CN1CCc2c(c(=O)oc3ccccc23)C1 (centres undefined),10,,6.9,
CCN(CC)CCN1CCc2c(c(=O)oc3cc(OC)ccc23)C1,8,0.158,0.4,0.394
Cc1ccc2c3c(c(=O)oc2c1)CN(CC(C)N1CCCCC1)CC3 (centres undefined),9.7,0.108,2.7,0.04
CCc1ccc2c3c(c(=O)oc2c1)CN(CCN1CC2CCC(CC2)C1)CC3,6.8,0.041,0.55,0.074
CCCN(C)C(C)CN1CCc2c(c(=O)oc3cc(OC)c(OC)cc23)C1 (centres undefined),2.5,,,
CC(CN1CCc2c(c(=O)oc3ccccc23)C1)N(C)C (centres undefined),10,,21.6,
CC(CN1CCc2c(c(=O)oc3ccccc23)C1)N1CCCCC1 (centres undefined),10,0.219,5.8,0.038
COc1cc2oc(=O)c3c(c2cc1OC)CCN(CCCN1CCCCC1)C3,1.6,,,
CCN1CCCC1CN1CCc2c(c(=O)oc3cc(OC)c(OC)cc23)C1.Cl.Cl (centres undefined),2.8,,,
CN1[C@@H]2CC[C@H]1C[C@@H](OC(=O)C(CO)c1ccccc1)C2 (some centres undefined) [ATROPINE],,0.0032,0.46,0.007
